Compound activity: PubChem, Sanford-Burnham Center for Chemical Genomics
TNAP inh no acc: blocks human TNAP activity with no phosphate acceptor present | P05186 | purified TNAP, CDP-star luminescence, 30 min | inhibition, % at 20 µM | 0.26% of 200,000 active;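 active means tissue-nonspecific alkaline phosphatase inhibition above about 50% at 20 µM in the single-dose screen, limit read from the data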;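 further: 0% = DMSO negative control and 100% = EDTA positive control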
TNAP act hiacc: TNAP (human) activation, high acceptor. activation factor at 20 µM. P05186. 200,000 tested, under 10 active. purified TNAP, CDP-star luminescence, 1 M DEA, 30 min; stronger effect = higher value; 0 = EDTA background, 1 = DMSO-only activity. AID 1136;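 active means activation factor at least 2 at 20 µM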
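Dosing: 20 µM single point. System: human TNAP. Amount: TNAP 1/800 final. Incubation: 30 min, room temperature. Read-out: TNAP activation factor scaled between EDTA and DMSO control wells. Signal: luminescence from CDP-star hydrolysis. Medium: 1 M DEA, pH 9.8, Mg2+, Zn2+. Control set: EDTA negative control, DMSO positive control.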
PMI act: increases human mannose-6-phosphate isomerase activity; activation factor at 20 µM; 0.005% of 190,000 active; purified human PMI, coupled resazurin fluorescence, 20 min; stronger effect = higher value; 1 = vehicle control, 0 substrate-free wells;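 active means activation factor of 2 or more at 20 µM, relative to plate controls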
Target sequence (P34949 whole entry, looked up): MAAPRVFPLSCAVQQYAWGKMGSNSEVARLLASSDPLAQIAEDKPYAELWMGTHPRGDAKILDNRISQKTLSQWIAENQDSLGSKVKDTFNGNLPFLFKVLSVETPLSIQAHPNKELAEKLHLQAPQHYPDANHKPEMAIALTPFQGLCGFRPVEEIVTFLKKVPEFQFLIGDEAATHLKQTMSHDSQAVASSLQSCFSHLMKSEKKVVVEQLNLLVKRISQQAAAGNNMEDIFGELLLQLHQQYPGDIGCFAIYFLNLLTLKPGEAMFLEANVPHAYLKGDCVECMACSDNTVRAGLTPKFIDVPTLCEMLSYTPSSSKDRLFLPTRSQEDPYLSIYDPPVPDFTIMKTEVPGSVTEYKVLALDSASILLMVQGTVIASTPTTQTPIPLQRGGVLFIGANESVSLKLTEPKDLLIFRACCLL
PMI act hi M6P: increases human PMI activity with near-saturating mannose 6-phosphate; P34949; coupled PMI enzyme assay, resazurin fluorescence, 20 min; stronger effect = higher value; 1 = untreated enzyme, 0 = substrate-free blank; activation factor at 20 µM; 0.34% of 190,000 active; AID 1216;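 active means activation factor of 2 or more at 20 µM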
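Test system: human phosphomannose isomerase with PGI, G6PDH, diaphorase coupling enzymes; amount: 15 ng/mL PMI; incubation: enzyme reaction with compound 20 min at room temperature; technique: resorufin fluorescence (Ex 544/Em 590 nm) from resazurin via diaphorase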
TNAP inh hiacc: TNAP (human) inhibition, high acceptor | P05186 | purified TNAP, CDP-star luminescence, 1 M DEA | inhibition, % at 20 µM | 0.03% of 200,000 active | AID 1135;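 active means over 50% inhibition of tissue-nonspecific alkaline phosphatase at 20 µM in the single-dose screen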;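 further: plate controls were DMSO wells for no effect and EDTA-quenched wells as full inhibition for full effect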
* = called active by the depositor. An excerpt weighted towards active compounds, which were near 0.6% of everything screened.

SMILES	TNAP inh no acc	TNAP act hiacc	PMI act	PMI act hi M6P	TNAP inh hiacc
Cc1ccc(/C=C2/C(=O)NC(=O)N(CCc3ccc(F)cc3)C2=O)o1	4	1	1	1.1	3
Cc1nn(Cc2ccccc2)c(C)c1C=C1C(=O)NC(=O)NC1=O	-6	1	1	1	-1
COc1ccc(C)cc1NC1=NC(C)(C)CS1	-13	1.1	1.1	1.1	-6
Oc1cc2c(cc1O)[C@H]1c3ccccc3CN[C@@H]1CC2	92*	0.9	0.5	0.8	7
CCOC(=O)c1cc(CC)sc1/N=C/C1C(=O)NC(=S)NC1=O	-6	1	1.8	2.3*	-1
CCNC(=O)NNC(=O)C1CC(c2cccnc2)=NO1 (stereo not drawn)	-3	1.1	1.1	1	-8
Cc1ccc(N/N=C/c2c(O)n(-c3ccccc3)c(=O)[nH]c2=O)cc1	-8	1	1.6	2.5*	-2
CN1C(=O)NC(=O)[C@]2(Cc3ccccc3N3CCN(c4ccccc4)CC32)C1=O (stereo partly drawn)	-8	0.9	1.7	2.1*	10
CCOC(=O)c1cc(CC)sc1/N=C/c1c(O)[nH]c(=S)[nH]c1=O	-10	1	1.4	1.8	3
O=C(O)CCn1cc(C=C2C(=O)NC(=S)NC2=O)c(-c2ccccc2)n1	-2	1	0.4	1.1	-2
CSC(=Nc1ccccc1)c1c(O)n(C)c(=O)n(C)c1=O	-17	1.1	1.7	2.2*	-7
CC(C)CCP(=O)(O)c1ccccc1	-5	1	1	1.1	1
O=C(c1cc(F)ccc1F)C1CCCN(CCCc2ccccc2)C1 (stereo not drawn)	-4	1	0.9	0.9	0
C=C1N2CCC(CC2)C1(O)c1ccc(C)cc1 (stereo not drawn)	-8	1	1.6	2.1*	-2
Cc1cccc(OP(=O)(Oc2ccccc2)OC(c2ccccc2)C(F)(F)F)c1 (stereo not drawn)	-4	1.1	1.1	1.3	-6
NC(=O)CS(=O)C(c1ccccc1)c1ccccc1 (stereo not drawn)	-13	1.1	0.9	1	-8
CCOC(=O)c1ccc(N2C(=O)CC(N3CC=C(c4ccc(F)cc4)CC3)C2=O)cc1 (stereo not drawn)	-8	1	1.6	2*	-3
COc1ccc2c(c1)c(C(=O)CN1CCC3(CC1)OCCO3)c(C)n2Cc1ccccc1	-14	1	1	1	-5
